Measurements reported in ChEMBL document CHEMBL5136966, “Synthesis and biological evaluation of N 6 derivatives of 8-azapurine as novel antiplatelet agents” (RSC Med Chem, 2021).

How the values were obtained:
[1] = Antiplatelet activity against ADP-induced human platelet in platelet rich plasma assessed as inhibition of platelet aggregation at 10 uM preincubated for 2 mins followed by ADP stimulation and measured for 5 mins by aggregometry relative to control; assay type: functional; conditions: 7 min
Summary of the method: (§1)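 Human whole blood anticoagulated with 3.8% sodium citrate (1:9 v/v); PRP by centrifugation at 300 rpm for 20 min at room temperature, PPP at 900 rpm for 10 min. Compound in DMSO (final under 0.5%) added to PRP, 2 min at 37 °C, then ADP 10 μM. Aggregometer stirred at 900 rpm, 37 °C, calibrated with PRP and PPP, read 5 min (Born). Inhibition from maximal trace height versus DMSO vehicle.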

[2] = Antiplatelet activity against ADP-induced human platelet in platelet rich plasma assessed as inhibition of platelet aggregation at 3 uM preincubated for 2 mins followed by ADP stimulation and measured for 5 mins by aggregometry relative to control; assay type: functional; conditions: 7 min; summary of the method: as §1
[3] = Antiplatelet activity against ADP-induced human platelet in platelet rich plasma assessed as inhibition of platelet aggregation preincubated for 2 mins followed by ADP stimulation and measured for 5 mins by aggregometry; assay type: functional, cell-based; summary of the method: as §1
Platelet = experiment: Potency index, ratio of ticagrelor IC50 to test compound IC50 for antiplatelet activity against ADP-induced human platelet in platelet rich plasma assessed as inhibition of platelet aggregation; assay type: functional
Mus musculus [4] = experiment: Antiplatelet activity against ADP-induced platelet aggregation in mouse assessed as inhibition of platelet aggregation at 2.5 mg/kg, iv measured after 1 hr by turbidimetric method relative to control; assay type: functional
Summary of the method: (§2)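 Male mice of about 20 g received compound iv (2.5 mg/kg) or orally (5 mg/kg). After 1 h, blood was drawn from the abdominal aorta into 3.8% citrate. PRP was obtained at 1000 rpm for 7 min, adjusted with PPP to about 2 × 10^6 platelets/mL and incubated 10 min at 37 °C. ADP final 5 μM; turbidimetric aggregation read, PRP as zero and PPP as 100%.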

Mus musculus [5] = experiment: Antiplatelet activity against ADP-induced platelet aggregation in mouse assessed as inhibition of platelet aggregation at 5 mg/kg, po measured after 1 hr by turbidimetric method relative to control; assay type: functional; summary of the method: as §2
[6] = Toxicity in mouse assessed as bleeding time at 5 mg/kg, po administered via gavage measured after 1 hr by bleeding tail test (reference value: 5.2 mins); assay type: organism-based; conditions: in vivo
[7] = Toxicity in mouse assessed as blood loss at 5 mg/kg, po administered via gavage measured after 1 hr by bleeding tail test (reference value: 34.92 uL); assay type: organism-based; conditions: in vivo
[8] = Toxicity in mouse assessed as death at 1500 mg/kg, po administered via gavage measured for 14 days; assay type: organism-based; conditions: in vivo, 336 h, time 14 day
Summary of the method: (§3)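 Single-dose oral gavage study run under GLP. Forty mice (20 male, 20 female) were randomly split into a treated group and a vehicle group of 20 each (10 male, 10 female). The vehicle group got aqueous sodium carboxymethyl cellulose.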

[9] = Toxicity in mouse assessed as change in body weight at 1500 mg/kg, po administered via gavage measured for 14 days; assay type: organism-based; conditions: in vivo, 336 h, time 14 day; summary of the method: as §3
[10] = Stability of compound in PBS buffer incubated for 1 week at 37 degC; assay type: physicochemical; conditions: time 1 weeks, read-out: Stability
[11] = Stability of compound in fasted-state simulated gastric fluid incubated for 1 day; assay type: ADME; conditions: read-out: Stability
[12] = Stability of compound in fasted-state simulated intestinal fluid incubated for 1 day; assay type: ADME; conditions: read-out: Stability
[13] = Stability in mouse liver microsomes measured after 1 hr; assay type: ADME, Microsome; conditions: read-out: Stability
[14] = Stability in mouse liver microsomes measured after 2 hrs; assay type: ADME, Microsome; conditions: read-out: Stability
P2Y purinoceptor 12 = P2Y purinoceptor 12 (Homo sapiens, UniProt Q9H244); experiment: Inhibition of P2Y12 receptor in human platelet assessed as reduction in ADP-induced VASP phosphorylation by flow cytometry; assay type: functional, cell-based
Sequence of P2Y purinoceptor 12 (Q9H244 whole entry): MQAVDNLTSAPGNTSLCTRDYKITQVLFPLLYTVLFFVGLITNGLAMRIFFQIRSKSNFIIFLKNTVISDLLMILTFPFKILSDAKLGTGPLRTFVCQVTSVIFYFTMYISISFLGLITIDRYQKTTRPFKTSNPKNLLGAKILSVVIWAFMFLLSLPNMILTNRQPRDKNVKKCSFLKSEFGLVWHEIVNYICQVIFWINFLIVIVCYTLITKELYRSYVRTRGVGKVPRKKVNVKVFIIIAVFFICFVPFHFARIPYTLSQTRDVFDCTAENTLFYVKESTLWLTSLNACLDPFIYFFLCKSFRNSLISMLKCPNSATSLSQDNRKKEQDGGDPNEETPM

IC50 [3] | Structure (SMILES) | inhibition at 10 µM [1] | inhibition at 3 µM [2] | also measured
– | CCCSc1nc(NCCO)c2nnn([C@@H]3C[C@H](O)[C@@H](O)[C@H]3O)c2n1 | 69.4% | – | –
– | CCCSc1nc(NCCCc2ccccc2)c2nnn([C@@H]3C[C@H](O)[C@@H](O)[C@H]3O)c2n1 | 29.3% | – | –
– | CCCSc1nc(NCCO)c2nnn([C@@H]3C[C@H](OCCO)[C@@H](O)[C@H]3O)c2n1 | 15.2% | – | –
– | CCCSc1nc(NCCc2cccc(F)c2)c2nnn([C@@H]3C[C@H](O)[C@@H](O)[C@H]3O)c2n1 | 68.3% | – | –
– | CCCSc1nc(N/N=C/c2cccc([N+](=O)[O-])c2)c2nnn([C@@H]3C[C@H](OCCO)[C@@H](O)[C@H]3O)c2n1 | 95.5% | 77.3% | –
– | CCCSc1nc(N/N=C/c2ccc(F)c(F)c2)c2nnn([C@@H]3C[C@H](O)[C@@H](O)[C@H]3O)c2n1 | 96.5% | 62.7% | –
– | CCCSc1nc(NC2CCCCC2)c2nnn([C@@H]3C[C@H](OCCO)[C@@H](O)[C@H]3O)c2n1 | 5.3% | – | –
3.16 µM | CCCCNc1nc(SCCC)nc2c1nnn2[C@@H]1C[C@H](OCCO)[C@@H](O)[C@H]1O | 40.8% | – | –
– | CCCSc1nc(N/N=C/c2ccc(O)cc2O)c2nnn([C@@H]3C[C@H](O)[C@@H](O)[C@H]3O)c2n1 | 98.3% | 63.4% | –
– | CCCSc1nc(NCCCO)c2nnn([C@@H]3C[C@H](OCCO)[C@@H](O)[C@H]3O)c2n1 | 13.9% | – | –
– | CCCSc1nc(NC2CCCC2)c2nnn([C@@H]3C[C@H](OCCO)[C@@H](O)[C@H]3O)c2n1 | 8.1% | – | –
4.89 µM | CCCSc1nc(NCC)c2nnn([C@@H]3C[C@H](OCCO)[C@@H](O)[C@H]3O)c2n1 | 21.4% | – | –
– | CCCSc1nc(NC2CC2)c2nnn([C@@H]3C[C@H](OCCO)[C@@H](O)[C@H]3O)c2n1 | 14.8% | – | –
0.67 µM | CCCSc1nc(N/N=C/c2ccccc2O)c2nnn([C@@H]3C[C@H](O)[C@@H](O)[C@H]3O)c2n1 | 92.1% | 83.6% | –
0.82 µM | CCCSc1nc(NC2CC2)c2nnn([C@@H]3C[C@H](O)[C@@H](O)[C@H]3O)c2n1 | 86.3% | – | –
– | CCCNc1nc(SCCC)nc2c1nnn2[C@@H]1C[C@H](O)[C@@H](O)[C@H]1O | 68.6% | – | –
– | CCCSc1nc(N/N=C/c2ccc(OC)c(OC)c2)c2nnn([C@@H]3C[C@H](O)[C@@H](O)[C@H]3O)c2n1 | 78.3% | 33.4% | –
– | CCCSc1nc(NCC(C)C)c2nnn([C@@H]3C[C@H](OCCO)[C@@H](O)[C@H]3O)c2n1 | 7.8% | – | –
– | CCCSc1nc(N/N=C/c2ccc(Cl)cc2Cl)c2nnn([C@@H]3C[C@H](O)[C@@H](O)[C@H]3O)c2n1 | 50.1% | – | –
0.4 µM | CCCSc1nc(N/N=C/c2cccs2)c2nnn([C@@H]3C[C@H](O)[C@@H](O)[C@H]3O)c2n1 | 95.4% | 80.5% | –

IC50 [3] | Structure (SMILES) | inhibition at 10 µM [1] | inhibition at 3 µM [2] | also measured
– | CCCSc1nc(N/N=C/c2ccccc2OC)c2nnn([C@@H]3C[C@H](O)[C@@H](O)[C@H]3O)c2n1 | 48.7% | 11.7% | –
– | CCCSc1nc(N/N=C/c2ccc([N+](=O)[O-])cc2)c2nnn([C@@H]3C[C@H](O)[C@@H](O)[C@H]3O)c2n1 | 62.7% | 5% | –
– | CCCSc1nc(NCCc2ccc(O)cc2)c2nnn([C@@H]3C[C@H](O)[C@@H](O)[C@H]3O)c2n1 | 76.8% | – | –
0.78 µM | CCCSc1nc(N/N=C/c2ccc(O)cc2)c2nnn([C@@H]3C[C@H](O)[C@@H](O)[C@H]3O)c2n1 | 100% | 86.3% | –
– | CCCSc1nc(N/N=C/c2ccc(Cl)cc2)c2nnn([C@@H]3C[C@H](O)[C@@H](O)[C@H]3O)c2n1 | 53.7% | 7% | –
– | CCCCNc1nc(SCCC)nc2c1nnn2[C@@H]1C[C@H](O)[C@@H](O)[C@H]1O | 85.4% | – | –
1.78 µM | CCCSc1nc(NCCCO)c2nnn([C@@H]3C[C@H](O)[C@@H](O)[C@H]3O)c2n1 | 70.3% | – | –
1.3 µM | CCCSc1nc(N/N=C/c2ccc(OC)cc2)c2nnn([C@@H]3C[C@H](O)[C@@H](O)[C@H]3O)c2n1 | 81.5% | 71.4% | –
– | CCCSc1nc(N/N=C/c2ccc(F)c(F)c2)c2nnn([C@@H]3C[C@H](OCCO)[C@@H](O)[C@H]3O)c2n1 | 85.4% | 46.3% | –
0.74 µM | CCCSc1nc(N[C@@H]2C[C@H]2c2ccc(F)c(F)c2)c2nnn([C@@H]3C[C@H](OCCO)[C@@H](O)[C@H]3O)c2n1 [TICAGRELOR] | 92.7% | 78.6% | inhibition in vivo at 2.5 mg/kg (Mus musculus [4]): 52.2%; inhibition in vivo at 5 mg/kg (Mus musculus [5]): 69.4%; Time [6]: > 20 min; Activity [7]: 73.25 µL; IC50 (P2Y purinoceptor 12): 0.039 µM
0.58 µM | CCCSc1nc(N/N=C/c2cccc(O)c2)c2nnn([C@@H]3C[C@H](OCCO)[C@@H](O)[C@H]3O)c2n1 | 100% | 85.4% | –
– | CCCNc1nc(SCCC)nc2c1nnn2[C@@H]1C[C@H](OCCO)[C@@H](O)[C@H]1O | 13.6% | – | –
– | CCCSc1nc(N/N=C/c2ccc([N+](=O)[O-])cc2)c2nnn([C@@H]3C[C@H](OCCO)[C@@H](O)[C@H]3O)c2n1 | 90.9% | 70.9% | –
0.66 µM | CCCSc1nc(N/N=C/c2cccc([N+](=O)[O-])c2)c2nnn([C@@H]3C[C@H](O)[C@@H](O)[C@H]3O)c2n1 | 88.6% | 76.3% | –
– | CCCSc1nc(N/N=C/c2ccccc2Cl)c2nnn([C@@H]3C[C@H](O)[C@@H](O)[C@H]3O)c2n1 | 83.2% | 51.6% | –
– | CCCSc1nc(N/N=C/c2ccccn2)c2nnn([C@@H]3C[C@H](O)[C@@H](O)[C@H]3O)c2n1 | 71.7% | 36.4% | –
– | CCCSc1nc(N/N=C/c2ccc(Cl)cc2)c2nnn([C@@H]3C[C@H](OCCO)[C@@H](O)[C@H]3O)c2n1 | 69.1% | 9.1% | –
0.45 µM | CCCSc1nc(N/N=C/c2ccccc2)c2nnn([C@@H]3C[C@H](O)[C@@H](O)[C@H]3O)c2n1 | 100% | 81.6% | Ratio IC50 (Platelet): 2
– | CCCSc1nc(NCCc2ccccc2)c2nnn([C@@H]3C[C@H](O)[C@@H](O)[C@H]3O)c2n1 | 33.4% | – | –

Structure (SMILES) | IC50 [3] | inhibition at 10 µM [1] | inhibition at 3 µM [2] | also measured
CCCSc1nc(N/N=C/c2cccc(O)c2)c2nnn([C@@H]3C[C@H](O)[C@@H](O)[C@H]3O)c2n1 | 0.2 µM | 100% | 93.4% | Ratio IC50 (Platelet): 4; inhibition in vivo at 2.5 mg/kg (Mus musculus [4]): 62.2%; inhibition in vivo at 5 mg/kg (Mus musculus [5]): 73.3%; Time [6]: 10.4 min; Activity [7]: 44.5 µL; Activity [8]: Non-Toxic; Activity [9]: Non-Toxic; remaining at 168 h [10]: 98.3%; remaining at 24 h [11]: 96.7%; remaining at 24 h [12]: 97.4%; remaining at 1 h [13]: 81.2%; remaining at 2 h [14]: 73.7%; IC50 (P2Y purinoceptor 12): 0.046 µM
